# Source: PubChem BioAssay
# Activity calls are given as the source filed them.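 How the source made its calls, unless noted: active means Her2 level under about 52% in both replicate screens, with viability over 70% of control (limit read from the data); inconclusive means Her2 under the limit in one screen only, or viability under 70%; inactive means Her2 level above the set limit.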
# Tests used:
# [1] = Her2 expression decrease, cell viability multiplex – SKBR3 breast tumor cells, AlphaScreen, ATP viability, primary screen (AID 461); conditions: SKBR3 Her2 protein level, 18-24 h, measured here: SKBR3 viability, ATP luminescence, at 10 µM;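 on Her2 level: lower value means less Her2 protein in the cells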;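 on viability: percent of carrier control wells set as 100% viability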
# [2] = biological target: Receptor tyrosine-protein kinase erbB-2 (Homo sapiens) (UniProt P04626); assay: as above; conditions: 18-24 h, at 10 µM, stronger effect = lower value
# [3] = reduced viability of SK-BR-3 breast cancer cells – cell-based, 24 h, human, pilot screen (AID 572;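 active means viability at or below 10% of carrier control in both of two separate runs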;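 further: compound exposure lasted between 18 and 24 h rather than exactly 24 h; 100% = carrier-treated control wells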); conditions: SK-BR-3 viability, CellTiter-Glo luminescence, at 10 µM, stronger effect = lower value
# [4] = HUVEC growth inhibition – cell-based, human, primary screen (AID 575;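 active means viability at or below 30% in both replicate assays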;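 further: 100% = median of untreated cell wells with 0.1% DMSO on each plate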); conditions: HUVEC proliferation, CellTiter-Glo luminescence, 72 h; at 10 µM; stronger effect = lower value
# How it was run: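 Timing: 72 h treatment at 37 °C; material: HUVEC primary cells; technique: CellTiter-Glo luminescence measuring cellular ATP; controls: vehicle and MePR control wells; measure: percent of median DMSO-control luminescence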
# [5] = H69AR cell proliferation blockers – human, duplicate replicates, primary screen (AID 580;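 active means viability at or under a set limit in both replicates, limit being median viability minus 3 SD, cut at about 48% in these data, passing the limit was not always enough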;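 further: 100% = mean luminescence of untreated wells and 0% = no signal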); conditions: H69AR lung tumor cells viability, ATP luminescence, 72 h; at 10 µM; stronger effect = lower value
# [6] = MRP1 drug-resistance reversers in H69AR cells – cell-based, doxorubicin co-treatment, pilot screen (AID 601;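 active means viability loss from added drug above about 55%, and viability with drug at most 40%, in both replicates, limit read from the data, passing the limit was not always enough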); conditions: CellTiter-Glo, 72 h, at 10 µM; for differential viability (reversal): stronger effect = higher value
# [7] = yeast transport mutant growth inhibition pilot in 384-well plates, post-Golgi transport modulator project (AID 636; in the data active means inhibition above about 31%); conditions: absorbance 615 nm, about 18 h, stronger effect = higher value
# [8] = growth suppression of yeast trafficking mutant, preliminary HTS, modulators of trafficking downstream of Golgi apparatus project, 1536-format plate, OD 615 nm (AID 637; in the data active means inhibition above about 30%); conditions: yeast transport mutant growth, absorbance 615 nm, 18 h; stronger effect = higher value
# [9] = H69AR cells + 2 uM doxorubicin, measured here: viability with 2 uM doxorubicin, stronger effect = lower value
# [10] = H69AR cells, compound alone cytotoxicity
# Sequence of Receptor tyrosine-protein kinase erbB-2 (Homo sapiens) (P04626 whole entry, looked up): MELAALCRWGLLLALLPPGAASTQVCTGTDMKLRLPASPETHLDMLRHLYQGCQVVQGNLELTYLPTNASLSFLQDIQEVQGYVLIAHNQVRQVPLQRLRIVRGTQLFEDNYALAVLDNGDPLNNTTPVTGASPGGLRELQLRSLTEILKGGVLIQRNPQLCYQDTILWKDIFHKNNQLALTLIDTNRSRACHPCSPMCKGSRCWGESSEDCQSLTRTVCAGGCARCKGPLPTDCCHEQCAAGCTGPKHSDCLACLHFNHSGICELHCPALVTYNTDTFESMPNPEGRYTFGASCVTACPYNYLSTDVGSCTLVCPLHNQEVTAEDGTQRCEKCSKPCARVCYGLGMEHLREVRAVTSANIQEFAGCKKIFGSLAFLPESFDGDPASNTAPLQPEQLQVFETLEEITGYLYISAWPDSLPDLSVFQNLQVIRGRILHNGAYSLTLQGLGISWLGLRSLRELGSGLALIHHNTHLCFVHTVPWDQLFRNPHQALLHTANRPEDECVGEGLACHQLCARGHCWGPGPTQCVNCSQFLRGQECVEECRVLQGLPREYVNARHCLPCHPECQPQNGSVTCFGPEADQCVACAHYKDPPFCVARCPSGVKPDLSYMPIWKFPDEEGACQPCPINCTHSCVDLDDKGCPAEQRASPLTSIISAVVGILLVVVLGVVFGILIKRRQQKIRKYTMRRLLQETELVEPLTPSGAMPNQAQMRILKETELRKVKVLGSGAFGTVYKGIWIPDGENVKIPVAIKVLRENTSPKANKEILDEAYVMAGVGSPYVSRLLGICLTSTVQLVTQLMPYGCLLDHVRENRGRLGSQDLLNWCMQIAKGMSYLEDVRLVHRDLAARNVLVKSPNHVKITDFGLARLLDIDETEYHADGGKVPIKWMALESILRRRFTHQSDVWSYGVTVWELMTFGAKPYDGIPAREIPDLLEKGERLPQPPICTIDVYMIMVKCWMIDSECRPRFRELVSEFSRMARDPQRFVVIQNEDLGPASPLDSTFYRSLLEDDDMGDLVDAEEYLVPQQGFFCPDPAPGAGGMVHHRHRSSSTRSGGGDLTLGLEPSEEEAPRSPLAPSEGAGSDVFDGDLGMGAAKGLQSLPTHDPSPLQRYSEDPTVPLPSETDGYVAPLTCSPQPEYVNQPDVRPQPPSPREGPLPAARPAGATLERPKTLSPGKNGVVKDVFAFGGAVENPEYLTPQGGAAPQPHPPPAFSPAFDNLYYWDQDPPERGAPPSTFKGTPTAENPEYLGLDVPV
Compound,viability [1] [%],Her2 level [2],viability [3],viability [4],viability [5],differential viability (reversal) ([6]; H69AR cells + 2 uM doxorubicin),"viability [6, 9] [%]","viability [6, 10] [%]",inhibition [7],inhibition [8]
CCc1ccc(CN(C)CCc2ccccn2)cc1,108,86% (inactive),108% (inactive),106% (inactive),102% (inactive),16.7% (inactive),85.8,102,-5.62% (inactive),-3.02% (inactive)
CCC(=O)N1CCc2cc(S(=O)(=O)CCC(=O)Nc3ccc(C)c(F)c3)ccc21,100,98.5% (inactive),100% (inactive),91.6% (inactive),83.3% (inactive),2.27% (inactive),81.1,83.3,-4% (inactive),1.8% (inactive)
CC(C)CCNC(=O)CCNS(=O)(=O)c1ccc(Cl)cc1,110,95% (inactive),110% (inactive),99.7% (inactive),94.1% (inactive),-0.295% (inactive),94.4,94.1,-1.71% (inactive),-4.03% (inactive)
CS(=O)(=O)N1CCCC(C(=O)NCc2ccccc2Cl)C1 (stereo not given),99,89% (inactive),99% (inactive),107% (inactive),86.5% (inactive),-4.79% (inactive),91.3,86.5,-1.3% (inactive),-0.95% (inactive)
CCOC(=O)c1oc2ccccc2c1CSc1nnnn1-c1ccc(OC)cc1,82.5,69% (inactive),82.5% (inactive),77.4% (inactive),75% (inactive),1.07% (inactive),73.9,75,-4.8% (inactive),0.16% (inactive)
COc1cc(=O)[nH]c(SCc2c(F)c(F)c(F)c(F)c2F)n1,95,95.5% (inactive),95% (inactive),94% (inactive),91.5% (inactive),-1.69% (inactive),93.2,91.5,-5.6% (inactive),-10% (inactive)
CC1CCc2c(sc(N)c2C(N)=O)C1 (stereo not given),95.5,81% (inactive),95.5% (inactive),86.7% (inactive),91.5% (inactive),6.62% (inactive),84.9,91.5,-0.26% (inactive),4.5% (inactive)
CCOC(=O)c1sc(NC(=O)CNC(=O)Cn2cnc3sc(C)c(C)c3c2=O)nc1C,94,88.5% (inactive),94% (inactive),93.4% (inactive),104% (inactive),7.01% (inactive),96.7,104,1.18% (inactive),2.26% (inactive)
CC(C)(C)Nc1nc(NC(C)(C)C)nc(-n2ccnc2)n1,122,80% (inactive),122% (inactive),69% (inactive),88.6% (inactive),1.06% (inactive),87.6,88.6,-0.26% (inactive),10.8% (inactive)
COc1ccc(NC(=O)CN2CCN(S(=O)(=O)c3ccc(Cl)cc3)CC2)cc1,92,76% (inactive),92% (inactive),88% (inactive),81.8% (inactive),-11.3% (inactive),93.1,81.8,-6.18% (inactive),-11% (inactive)
Cc1ccc(-c2noc(CCC(=O)N3CCN(c4cccc(C(F)(F)F)c4)CC3)n2)cc1,87.5,91% (inactive),87.5% (inactive),71.2% (inactive),93.1% (inactive),-3.76% (inactive),96.8,93.1,-3.95% (inactive),-2.67% (inactive)
COc1ccccc1C1C(C(C)=O)=C(O)C(=O)N1CCc1ccccc1 (stereo not given),93.5,102% (inactive),93.5% (inactive),98.1% (inactive),104% (inactive),9.69% (inactive),94.5,104,-5.07% (inactive),3.87% (inactive)
CC(=O)Nc1ccc(S(=O)(=O)N2CCC(NC(C)=O)(c3cccc(F)c3)CC2)cc1,89,79% (inactive),89% (inactive),100% (inactive),104% (inactive),13% (inactive),90.5,104,-6.89% (inactive),0.82% (inactive)
Cc1cc(C)n2cc(CSc3nnnn3-c3ccc(Cl)cc3)nc2n1,89.5,89% (inactive),89.5% (inactive),94.1% (inactive),97.6% (inactive),7.13% (inactive),90.5,97.6,-1.73% (inactive),0.65% (inactive)
O=C(CCN1C(=O)C2C3C=CC(C3)C2C1=O)NC1CCCc2ccccc21 (stereo not given),81,90.5% (inactive),81% (inactive),76.7% (inactive),94.2% (inactive),6.45% (inactive),87.7,94.2,-1.89% (inactive),5.57% (inactive)
NC(=O)c1ccccc1NC(=O)CCCN1C(=O)CCC1=O,101,83.5% (inactive),101% (inactive),92.9% (inactive),95.6% (inactive),10.6% (inactive),85,95.6,-6.89% (inactive),-1.9% (inactive)

Compound,viability [1] [%],Her2 level [2],viability [3],viability [4],viability [5],differential viability (reversal) ([6]; H69AR cells + 2 uM doxorubicin),"viability [6, 9] [%]","viability [6, 10] [%]",inhibition [7],inhibition [8]
O=C(O)c1oc2ccccc2c1-n1cccc1,102,86.5% (inactive),102% (inactive),102% (inactive),96.8% (inactive),-0.995% (inactive),97.8,96.8,-4.8% (inactive),0.16% (inactive)
C=CCSC1=C(C#N)C(c2ccccc2)CC(=O)N1 (stereo not given),106,93.5% (inactive),106% (inactive),114% (inactive),104% (inactive),6.72% (inactive),97.4,104,-1.87% (inactive),-4.35% (inactive)
CCN=C1SC(CC(=O)Nc2ccccc2)C(=O)N1CC (stereo not given),98.5,91.5% (inactive),98.5% (inactive),122% (inactive),105% (inactive),10% (inactive),94.9,105,-1.92% (inactive),-1.33% (inactive)
CC(C)COC(=O)NCC12C=CC(O1)C1C(=O)N(c3ccc(Cl)cc3)C(=O)C12 (stereo not given),96,99.5% (inactive),96% (inactive),116% (inactive),89.9% (inactive),-2.55% (inactive),92.5,89.9,-6.16% (inactive),-7.3% (inactive)
COc1ccccc1N1CCN(C(=O)CCNS(=O)(=O)c2ccc3c(c2)CCC(=O)N3)CC1,89,81.5% (inactive),89% (inactive),106% (inactive),89.8% (inactive),-0.605% (inactive),90.4,89.8,-4.53% (inactive),2.62% (inactive)
COc1ccc(Cl)cc1N1CC(c2nc3ccccc3[nH]2)CC1=O (stereo not given),97.5,104% (inactive),97.5% (inactive),98% (inactive),104% (inactive),7.82% (inactive),96.3,104,-3.21% (inactive),2.17% (inactive)
CCCCOn1c(C)c(C(=O)OCC)c2c3nonc3ccc21,98.5,114% (inactive),98.5% (inactive),63.5% (inactive),83.5% (inactive),15% (inactive),68.6,83.5,4.4% (inactive),27.6% (inactive)
CCOC(=O)Cc1nnc2c(Nc3ccc(C)cc3)nc3nonc3n12,97,76% (inactive),97% (inactive),74.9% (inactive),94% (inactive),-1.2% (inactive),95.2,94,-4% (inactive),7.7% (inactive)
O=C(O)C1CCCN1C(=O)Nc1ccc(F)cc1 (stereo not given),87,90.5% (inactive),87% (inactive),106% (inactive),93.6% (inactive),10.5% (inactive),83.1,93.6,-4.73% (inactive),-8.5% (inactive)
CCOc1cc(-c2nc(-c3ccc(C)nc3OCC)no2)cc(OCC)c1OCC,91.5,108% (inactive),91.5% (inactive),82.2% (inactive),94.8% (inactive),-3.25% (inactive),98,94.8,2% (inactive),3.44% (inactive)
COc1ccc(CC(=O)Nc2ccc(-c3nnc(-c4ccc(C)cc4)o3)cc2)cc1,114,81.5% (inactive),114% (inactive),69.9% (inactive),4.72% (active),-0.04% (inactive),4.76,4.72,-1.58% (inactive),-1.75% (inactive)
O=C(Nc1cccc2ccccc12)c1cnccn1,82,88.5% (inactive),82% (inactive),92.3% (inactive),95% (inactive),12.5% (inactive),82.5,95,-7.53% (inactive),-1.59% (inactive)
CCn1cc(C2=NCC(C)O2)c2ccccc21 (stereo not given),96.5,83% (inactive),96.5% (inactive),74.8% (inactive),93.5% (inactive),3.18% (inactive),90.3,93.5,-5.54% (inactive),-0.32% (inactive)
CSc1nnc(-c2nnc(SC)n2-c2ccccc2)n1-c1ccccc1,87,83.5% (inactive),87% (inactive),89.8% (inactive),98.3% (inactive),9.77% (inactive),88.6,98.3,-5.73% (inactive),6.77% (inactive)
CC(Oc1ccc(Br)cc1)C(=O)N1CCc2ccccc21 (stereo not given),85.5,96.5% (inactive),85.5% (inactive),107% (inactive),96.9% (inactive),9.3% (inactive),87.6,96.9,-2.76% (inactive),-3.02% (inactive)
